Laboratory results published in ChEMBL document CHEMBL5030505, “Assessment of NR4A Ligands That Directly Bind and Modulate the Orphan Nuclear Receptor Nurr1” (J Med Chem, 2020).
Calls of active or inactive are those of the source. No cut-off for these calls is given here.

Experiments:
Format in all cases: cell-based
[1] = target: Nuclear receptor subfamily 4 group A member 2 (Homo sapiens) (UniProt P43354); assay: Modulation of full length human Nurr1 expressed in PC12 cells co-transfected with RXRalpha and luciferase reporter plasmid harboring NBRE response element assessed as increase in luciferase activity at 100 uM incubated for 18 hrs by luciferase reporter gene assay; conditions: PC-12, filed as modulator
Summary of the method: (§1)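 PC12 cells were grown at 37°C and 5% CO2 in […] medium with 15% horse serum and 2.5% FBS. They were transfected with full-length Nurr1 (1 μg) plus full-length RXRα (1 μg) and 3xNBRE- or 3xNurRE-luciferase reporter (6 μg) for 18 h, then replated at 10,000 cells/well for 4 h. Ligand or vehicle (water, ethanol or DMSO) was added in quadruplicate for 18 h. Luminescence was read as fold change over vehicle. Results are mean ± s.e.m., n=4, from 2 independent experiments, analysed by one-way ANOVA against vehicle.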

[2] = test system: PC-12; assay: Modulation of Gal4-fused VP16 expressed in PC12 cells co-transfected with UAS repoter gene assessed as increase in luciferase activity at 0.01 to 100 uM incubated for 18 hrs by luciferase reporter gene assay; conditions: Human alphaherpesvirus 2, filed as modulator, dose 0.01-100 µM
Summary of the method: (§2)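 Cells in 10-cm dishes were transfected with Gal4-VP16 expression plasmid (2 μg) plus 5xUAS-luciferase reporter (2 μg) for 18 h. They were replated at 10,000 cells/well for 4 h, then given ligand or vehicle (water, ethanol or DMSO) in quadruplicate for 18 h. Luciferase was read with Britelite Plus. Fold change is versus vehicle-treated cells, with one-way ANOVA versus vehicle.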

[3] = target: Nuclear receptor subfamily 4 group A member 2 (Homo sapiens) (UniProt P43354); assay: Modulation of full length human Nurr1 expressed in PC12 cells co-transfected with luciferase reporter plasmid harboring NBRE response element assessed as increase in luciferase activity at 100 uM incubated for 18 hrs by luciferase reporter gene assay; conditions: PC-12, filed as modulator
Summary of the method: (§3)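 Here PC12 cells (FK-12 medium, 15% horse serum, 2.5% FBS, 37°C, 5% CO2) received full-length Nurr1 (2 μg) without RXRα, plus 3xNBRE- or 3xNurRE-luciferase reporter (6 μg), for 18 h. Cells were replated at 10,000/well for 4 h, then treated with ligand or vehicle in quadruplicate for 18 h. Luciferase luminescence was normalized to vehicle-treated cells. Results are mean ± s.e.m. (n=4) from 2 independent experiments, with one-way ANOVA against vehicle.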

[4] = target: Nuclear receptor subfamily 4 group A member 2 (Homo sapiens) (UniProt P43354); assay: Modulation of full length human Nurr1 expressed in PC12 cells co-transfected with RXRalpha and luciferase reporter plasmid harboring NurRE response element assessed as increase in luciferase activity at 100 uM incubated for 18 hrs by luciferase reporter gene assay; conditions: PC-12, filed as modulator; summary of the method: as §1
[5] = target: Nuclear receptor subfamily 4 group A member 2 (Homo sapiens) (UniProt P43354); assay: Modulation of full length human Nurr1 expressed in PC12 cells co-transfected with luciferase reporter plasmid harboring NurRE response element assessed as increase in luciferase activity at 100 uM incubated for 18 hrs by luciferase reporter gene assay; conditions: PC-12, filed as modulator; summary of the method: as §3
[6] = target: Nuclear receptor subfamily 4 group A member 2 (Homo sapiens) (UniProt P43354); assay: Modulation of full length human Nurr1 expressed in HEK293T cells co-transfected with RXRalpha and luciferase reporter plasmid harboring NBRE response element assessed as increase in luciferase activity at 100 uM incubated for 18 hrs by luciferase reporter gene assay; conditions: filed as modulator
Summary of the method: (§4)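 Full-length Nurr1 plasmid, alone (2 μg) or 1 μg plus full-length RXRα (1 μg), cotransfected with 3xNBRE- or 3xNurRE-luciferase reporter (6 μg) using Lipofectamine 2000, 18 h. Cells replated at 10,000/well for 4 h. Four ligand concentrations, or vehicle (water, ethanol or DMSO), added in quadruplicate for 18 h. Luciferase read. Fold change vs vehicle, mean ± s.e.m., one-way ANOVA vs vehicle.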

[7] = target: Nuclear receptor subfamily 4 group A member 2 (Homo sapiens) (UniProt P43354); assay: Modulation of full length human Nurr1 expressed in HEK293T cells co-transfected with RXRalpha and luciferase reporter plasmid harboring NurRE response element assessed as increase in luciferase activity at 100 uM incubated for 18 hrs by luciferase reporter gene assay; conditions: filed as modulator; summary of the method: as §4
[8] = target: Nuclear receptor subfamily 4 group A member 2 (Homo sapiens) (UniProt P43354); assay: Modulation of full length human Nurr1 expressed in HEK293T cells co-transfected with luciferase reporter plasmid harboring NBRE response element assessed as increase in luciferase activity at 100 uM incubated for 18 hrs by luciferase reporter gene assay; conditions: filed as modulator; summary of the method: as §4
[9] = test system: HEK293T; assay: Modulation of Gal4-fused VP16 expressed in HEK293T cells co-transfected with UAS repoter gene assessed as increase in luciferase activity at 0.01 to 100 uM incubated for 18 hrs by luciferase reporter gene assay; conditions: Human alphaherpesvirus 2, filed as modulator, dose 0.01-100 µM; summary of the method: as §2
[10] = target: Nuclear receptor subfamily 4 group A member 2 (Homo sapiens) (UniProt P43354); assay: Modulation of full length human Nurr1 expressed in SKNBE(2) cells co-transfected with RXRalpha and luciferase reporter plasmid harboring NurRE response element assessed as increase in luciferase activity at 100 uM incubated for 18 hrs by luciferase reporter gene assay; conditions: SKNBE2, filed as modulator
Summary of the method: (§5)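 SK-N-BE(2)-C cells were kept in 1:1 EMEM/F12 with 10% FBS at 37°C and 5% CO2. They were cotransfected with full-length Nurr1 (1 μg), full-length RXRα (1 μg) and 3xNBRE- or 3xNurRE-luc reporter (6 μg) for 18 h, replated at 10,000 cells/well for 4 h, and then treated with ligand or vehicle in quadruplicate for 18 h. The readout was luciferase luminescence as fold over vehicle, reported as mean ± s.e.m. (n=4) from 2 independent experiments, one-way ANOVA.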

[11] = target: Nuclear receptor subfamily 4 group A member 2 (Homo sapiens) (UniProt P43354); assay: Modulation of full length human Nurr1 expressed in SKNBE(2) cells co-transfected with RXRalpha and luciferase reporter plasmid harboring NBRE response element assessed as increase in luciferase activity at 100 uM incubated for 18 hrs by luciferase reporter gene assay; conditions: SKNBE2, filed as modulator; summary of the method: as §5
[12] = test system: HEK-293T; assay: Cytotoxicity in human HEK293T cells assessed as reduction in cell viability at 0.01 to 100 uM incubated for 18 hrs by Cell Titer-Glo assay; conditions: dose 0.01-100 µM
Summary of the method: (§6)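 Cells seeded at 1.5 million per 10-cm dish. Next day they were replated at 10,000 cells/well and rested 4 h. Ligand or vehicle (water, ethanol or DMSO, by ligand) was added in dose-response format in quadruplicate. After 18 h, viability was read by CellTiter-Glo luminescence. Data are mean ± s.e.m., generally representative of 2 independent experiments. One-way ANOVA versus vehicle.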

[13] = target: Nuclear receptor subfamily 4 group A member 2 (Homo sapiens) (UniProt P43354); assay: Modulation of full length human Nurr1 expressed in SKNBE(2) cells co-transfected with luciferase reporter plasmid harboring NurRE response element assessed as increase in luciferase activity at 100 uM incubated for 18 hrs by luciferase reporter gene assay; conditions: SKNBE2, filed as modulator
[14] = test system: SK-N-BE(2); assay: Cytotoxicity in human SKNBE2 cells assessed as reduction in cell viability at 0.01 to 100 uM incubated for 18 hrs by Cell Titer-Glo assay; conditions: dose 0.01-100 µM; summary of the method: as §6
[15] = test system: PC-12; assay: Cytotoxicity in rat PC-12 cells assessed as reduction in cell viability at 0.01 to 100 uM incubated for 18 hrs by Cell Titer-Glo assay; conditions: pc-12, 18 h, dose 0.01-100 µM; summary of the method: as §6
[16] = target: Nuclear receptor subfamily 4 group A member 2 (Homo sapiens) (UniProt P43354); assay: Modulation of full length human Nurr1 expressed in SKNBE(2) cells co-transfected with luciferase reporter plasmid harboring NBRE response element assessed as increase in luciferase activity at 100 uM incubated for 18 hrs by luciferase reporter gene assay; conditions: SKNBE2, filed as modulator
Summary of the method: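 Transfection of SK-N-BE(2)-C cells (1:1 EMEM/F12, 10% FBS, 37°C, 5% CO2) used full-length Nurr1 alone (2 μg, no RXRα) with 3xNBRE- or 3xNurRE-luciferase reporter (6 μg) for 18 h. Cells were replated at 10,000/well for 4 h, then exposed to ligand or vehicle in quadruplicate for 18 h. Luminescence was expressed as fold over vehicle, as mean ± s.e.m. (n=4) from 2 independent experiments, one-way ANOVA against vehicle.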

[17] = target: Nuclear receptor subfamily 4 group A member 2 (Homo sapiens) (UniProt P43354); assay: Modulation of full length human Nurr1 expressed in HEK293T cells co-transfected with luciferase reporter plasmid harboring NurRE response element assessed as increase in luciferase activity at 100 uM incubated for 18 hrs by luciferase reporter gene assay; conditions: filed as modulator; summary of the method: as §4

Chain of Nuclear receptor subfamily 4 group A member 2 (Homo sapiens) (P43354 whole entry, the tested form may be a part): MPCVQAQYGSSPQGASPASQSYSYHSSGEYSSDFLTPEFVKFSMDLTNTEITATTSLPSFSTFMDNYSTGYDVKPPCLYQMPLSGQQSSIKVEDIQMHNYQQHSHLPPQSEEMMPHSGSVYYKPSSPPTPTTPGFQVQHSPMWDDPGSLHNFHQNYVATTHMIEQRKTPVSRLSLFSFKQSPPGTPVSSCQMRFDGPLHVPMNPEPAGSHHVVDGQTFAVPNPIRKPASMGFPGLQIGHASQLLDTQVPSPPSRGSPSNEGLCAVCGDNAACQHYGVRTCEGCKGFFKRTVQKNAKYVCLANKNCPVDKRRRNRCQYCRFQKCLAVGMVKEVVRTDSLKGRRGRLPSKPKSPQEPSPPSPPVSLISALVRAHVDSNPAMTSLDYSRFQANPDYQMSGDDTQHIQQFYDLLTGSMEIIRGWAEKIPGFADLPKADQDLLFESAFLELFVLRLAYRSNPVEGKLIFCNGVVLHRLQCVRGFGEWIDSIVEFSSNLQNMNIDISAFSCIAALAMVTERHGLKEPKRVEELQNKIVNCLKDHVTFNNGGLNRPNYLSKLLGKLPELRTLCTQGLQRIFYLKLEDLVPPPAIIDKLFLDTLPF

Activity [1]: Active | Activity [3]: Active | Activity [4]: Active | Activity [5]: Active | Activity [6]: Active | Activity [7]: Active | Activity [8]: Active | Activity [10]: Active | Activity [11]: Active | Activity [13]: Active | Activity [16]: Active | Activity [17]: Active
SMILES: COCCOCc1ccc(-c2cc3onc(-c4ccccc4)c3c(=O)n2C)cc1
Activity [2]: Active | Activity [9]: Active | Activity [12]: Non-Toxic | Activity [14]: Non-Toxic | Activity [15]: Non-Toxic
